For 91 compounds, AC50 results are on record in PubChem BioAssay AID624290 (Broad Institute, 2012).

The AC50 is the concentration at which the activity in the assay is half-maximal.

Values joined by “and” are separate entries in the source; they are usually repeats but may differ in a detail not shown here. Equal entries are not always repeated. Active and inactive are the calls of the source.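 The calls were made as follows: active = compounds dimming the MITF-driven luciferase signal, with fitted AC50 at most twice the top tested dose; inconclusive = flat curves with moderate signal drop, or poor-quality fits; inactive = the rest.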 Bounds are passed on as bounds.

This test relates to SK-MEL-5 TRPM1-promoter luciferase reporter, 24 h. The experiment in a line: decrease of TRPM1 reporter luminescence in SK-MEL-5 – cell-based, dry powder samples, set 2, MITF inhibitor project, dose response (AID 624290). Put shortly:
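Detection: SteadyGlo luciferase luminescence. Material: TRPM1 promoter–luciferase reporter stably expressed in SK-MEL-5 melanoma cells. Incubation: compound pinned one day after plating, 24 h exposure at 37 °C. Read-out basis: luminescence change reflecting TRPM1 promoter activity, decrease as inhibition. Benchmarks: parthenolide positive control.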
Consider `COc1ccc(C2=C(NC(=O)c3ccc(OC)cc3-c3cccc(OC)c3)C(=O)c3ccccc3C2=O)cc1`, for which the AC50 is > 70 µM (inactive).

For `CN1CCN(C2=C(NS(=O)(=O)c3cccs3)C(=O)c3ccccc3C2=O)CC1`, the concentration at half-maximal activity (AC50) is 1.94 µM.

In the case of `O=C(NC1=C(N2CCCCC2)C(=O)c2ccccc2C1=O)c1ccccc1`, the AC50 was > 32 µM (inactive).

With `CCN1c2ccccc2NC2N=C(OC)C(c3ccccc3)C21` (stereo unspecified), the concentration at half-maximal activity (AC50) is 2.44 µM.

As for `C=CCNC1=C(Cl)C(=O)c2ccccc2C1=O`, the AC50 was 2.22 µM and 1.94 µM.

`CN1CCN(C2=C(NC(=O)c3ccccc3)C(=O)c3ccccc3C2=O)CC1`: the AC50 is 0.524 µM.

With `CC(=O)N(C)C1=C(N2CCN(C)CC2)C(=O)c2ccccc2C1=O`, the AC50 is 0.432 µM.

On to `COc1ccc(C2=C(NC(=O)c3cccc(Cl)c3)C(=O)c3ccccc3C2=O)cc1`, for which the concentration at half-maximal activity (AC50) was 15.1 µM.

Turning to `O=C(NC1=C(N2CCSCC2)C(=O)c2ccccc2C1=O)c1ccccc1`, the AC50 is 3.07 µM.

Consider `CN1CCN(C2=C(Nc3ccccc3)C(=O)c3ccccc3C2=O)CC1`, for which the half-maximal activity concentration (AC50) is 4.21 µM.

In the case of `CC(=O)NC1=C(c2ccc(Oc3ccccc3)cc2)C(=O)c2ccccc2C1=O`, the AC50 is 17 µM.

Regarding `O=C(NC1=C(N2CCN(c3ccccc3)CC2)C(=O)c2ccccc2C1=O)c1ccccc1`, the AC50 is 17.1 µM.

Turning to `COc1ccc(C2=C(NC(=O)c3ccccc3Cl)C(=O)c3ccccc3C2=O)cc1`, the half-maximal activity concentration (AC50) was 4.92 µM.

On to `O=C(NC1=C(N2CCOCC2)C(=O)c2ccccc2C1=O)c1ccccc1`, for which the AC50 was 5.21 µM.

As for `COc1cccc(C2=C(NC(=O)c3ccccc3)C(=O)c3ccccc3C2=O)c1`, the AC50 was 13.4 µM.

On to `O=C1C(Nc2ccccc2)=C(NS(=O)(=O)c2ccccc2[N+](=O)[O-])C(=O)c2ccccc21`, for which the concentration at half-maximal activity (AC50) was 17.9 µM.

As to `O=C1C(NS(=O)(=O)c2ccc(Br)s2)=C(N2CCOCC2)C(=O)c2ccccc21`, the concentration at half-maximal activity (AC50) was 10.5 µM.

`O=C1C(NS(=O)(=O)c2ccc(Br)s2)=C(N2CCSCC2)C(=O)c2ccccc21`: the AC50 is 12.1 µM.

Take `Cc1nc2ccccc2n1/N=C/c1ccc([N+](=O)[O-])s1`: the AC50 is 1.98 µM.

Regarding `CC1CCN(CC(CS(=O)(=O)c2ccc([N+](=O)[O-])cc2)N2CCC(C)CC2)CC1` (stereo unspecified), the AC50 was 3.87 µM.

Regarding `C=CCNC1=C(NS(=O)(=O)c2ccc(Br)cc2)C(=O)c2ccccc2C1=O`, the AC50 is 6.19 µM.

For `O=C(NC1=C(c2ccc(Oc3ccccc3)cc2)C(=O)c2ccccc2C1=O)c1ccccc1`, the AC50 is > 70 µM (inactive).

Take `CC(=O)NC1=C(c2ccccc2)C(=O)c2ccccc2C1=O`: the half-maximal activity concentration (AC50) is 4.94 µM.

`O=C1C(NS(=O)(=O)c2ccccc2)=C(N2CCOCC2)C(=O)c2ccccc21`: the AC50 is 10.5 µM.

`Cc1ccc(C(=O)NC2=C(c3ccccc3)C(=O)c3ccccc3C2=O)o1`: the half-maximal activity concentration (AC50) is 4.25 µM.

Turning to `C=CCNC1=C(NCCCN(CC)CC)C(=O)c2ccccc2C1=O`, the AC50 is 2.17 µM.

As to `CCN(CC)CCCCNC1=C(Nc2ccccc2)C(=O)c2ccccc2C1=O`, the concentration at half-maximal activity (AC50) was 5.75 µM.

On to `O=C(NC1=C(c2ccccc2)C(=O)c2ccccc2C1=O)c1ccco1`, for which the AC50 is 6.33 µM.

Consider `C=CCNC1=C(N2CCOCC2)C(=O)c2ccccc2C1=O`, for which the AC50 was 2.17 µM.

`CC(=O)N(C)C1=C(N2CCCCC2)C(=O)c2ccccc2C1=O`: the concentration at half-maximal activity (AC50) was 0.576 µM.

With `C=CCNC1=C(N2CCN(CC)CC2)C(=O)c2ccccc2C1=O`, the AC50 is 4.69 µM.

For `C=CCNC1=C(NCC=C)C(=O)c2ccccc2C1=O`, the AC50 is > 70 µM (inactive).

Take `C=CCNC1=C(NS(=O)(=O)c2cccs2)C(=O)c2ccccc2C1=O`: the concentration at half-maximal activity (AC50) is 16 µM.

Turning to `CCN(CC)CCNC1=C(Nc2ccccc2)C(=O)c2ccccc2C1=O`, the AC50 is 1.66 µM.

For `COc1ccc(C2=C(NC(=O)c3ccc4ccccc4c3)C(=O)c3ccccc3C2=O)cc1`, the AC50 was > 70 µM (inactive).

As to `O=C1C=C(Nc2ccccc2)C(=O)c2ccccc21`, the half-maximal activity concentration (AC50) is 4.03 µM.

For the compound `O=C(NC1=C(c2ccc(OC(F)(F)F)cc2)C(=O)c2ccccc2C1=O)c1ccc(Br)cc1`, the concentration at half-maximal activity (AC50) is 16.3 µM.

As to `O=C1C(NS(=O)(=O)c2ccc(Br)cc2)=C(N2CCSCC2)C(=O)c2ccccc21`, the concentration at half-maximal activity (AC50) is 13.9 µM.

Turning to `O=C1C(NS(=O)(=O)c2cccs2)=C(N2CCOCC2)C(=O)c2ccccc21`, the concentration at half-maximal activity (AC50) is 10.2 µM.

As for `O=C(NC1=C(c2ccc(OC(F)(F)F)cc2)C(=O)c2ccccc2C1=O)c1ccccc1`, the half-maximal activity concentration (AC50) is 16.6 µM.

Turning to `CCN1CCN(C2=C(NC(=O)c3ccccc3)C(=O)c3ccccc3C2=O)CC1`, the concentration at half-maximal activity (AC50) is 0.714 µM.

As to `O=C1C(NCCCN2CCOCC2)=C(Nc2ccccc2)C(=O)c2ccccc21`, the AC50 is 7.78 µM.

On to `CCN(CC)CCCNC1=C(Nc2ccccc2)C(=O)c2ccccc2C1=O`, for which the half-maximal activity concentration (AC50) was 2.01 µM.

As to `O=C(NC1=C(c2ccccc2)C(=O)c2ccccc2C1=O)c1ccccc1`, the concentration at half-maximal activity (AC50) was 3.73 µM.

For the compound `C=CCNC1=C(N2CCN(C)CC2)C(=O)c2ccccc2C1=O`, the concentration at half-maximal activity (AC50) is 4.58 µM.

`C=CCNC1=C(NCCCN2CCOCC2)C(=O)c2ccccc2C1=O`: the AC50 is 10.5 µM.

Consider `CCN1CCN(C2=C(NC(=O)c3ccc(Br)cc3)C(=O)c3ccccc3C2=O)CC1`, for which the AC50 was 0.433 µM.

As to `CN1CCN(C2=C(NS(=O)(=O)c3ccc(Br)s3)C(=O)c3ccccc3C2=O)CC1`, the AC50 was 2.53 µM.

Take `CCN1CCN(C2=C(Nc3ccccc3)C(=O)c3ccccc3C2=O)CC1`: the concentration at half-maximal activity (AC50) is 2.34 µM.

Turning to `O=C1C(NS(=O)(=O)c2ccccc2)=C(N2CCCCC2)C(=O)c2ccccc21`, the AC50 was 21.5 µM.

For `CCN1CCN(C2=C(NS(=O)(=O)c3cccs3)C(=O)c3ccccc3C2=O)CC1`, the AC50 is 2.8 µM.

Turning to `O=C1C(NS(=O)(=O)c2ccc(Br)cc2)=C(N2CCN(c3ccccc3)CC2)C(=O)c2ccccc21`, the AC50 is 21.3 µM.

Consider `O=C1C(Nc2ccccc2)=C(N2CCOCC2)C(=O)c2ccccc21`, for which the AC50 is 7.25 µM and 6.91 µM.

For the compound `NC1=C(c2ccc(OC(F)(F)F)cc2)C(=O)c2ccccc2C1=O`, the AC50 is 20.9 µM.

With `O=C1C(NS(=O)(=O)c2ccc(Br)s2)=C(N2CCCCC2)C(=O)c2ccccc21`, the concentration at half-maximal activity (AC50) is 16.6 µM.

In the case of `COc1ccc(C2=C(NC(=O)c3ccccc3OC)C(=O)c3ccccc3C2=O)cc1`, the concentration at half-maximal activity (AC50) is 25.4 µM.

As to `C=CCNC1=C(NC(=O)c2ccccc2)C(=O)c2ccccc2C1=O`, the concentration at half-maximal activity (AC50) was 17.5 µM.

As for `CCN1CCN(C2=C(NS(=O)(=O)c3ccc(Br)s3)C(=O)c3ccccc3C2=O)CC1`, the half-maximal activity concentration (AC50) was 2.97 µM.

As for `COc1ccc(C(=O)NC2=C(c3ccccc3)C(=O)c3ccccc3C2=O)cc1`, the AC50 is 4.99 µM.

On to `O=C1C(NS(=O)(=O)c2ccc(Br)cc2)=C(N2CCOCC2)C(=O)c2ccccc21`, for which the half-maximal activity concentration (AC50) is 6.22 µM.

As for `NC1=C(c2ccccc2)C(=O)c2ccccc2C1=O`, the AC50 was 5.86 µM.

Regarding `CC(=O)N(C)C1=C(N2CCOCC2)C(=O)c2ccccc2C1=O`, the concentration at half-maximal activity (AC50) was 2.04 µM.

As to `CCN1CCN(C2=C(NS(=O)(=O)c3ccc(Br)cc3)C(=O)c3ccccc3C2=O)CC1`, the concentration at half-maximal activity (AC50) was 4.27 µM.

Take `C=CCNC1=C(N2CCSCC2)C(=O)c2ccccc2C1=O`: the AC50 is 5.12 µM.

As for `C=C1C(=O)OC2C1CC/C(C)=C\CCC1(C)OC21` (stereo unspecified), the AC50 was 5.01 µM.

With `O=C(CNc1cccc2ccccc12)N/N=C/c1ccc([N+](=O)[O-])o1`, the AC50 is 1.52 µM.

For `Cc1ccc(C(=O)NC2=C(c3ccc(OC(F)(F)F)cc3)C(=O)c3ccccc3C2=O)o1`, the AC50 was 12.4 µM.

Take `CCN1CCN(C2=C(N(C)C(C)=O)C(=O)c3ccccc3C2=O)CC1`: the AC50 was 0.561 µM.

Turning to `NC1=C(NC(=O)c2ccccc2)C(=O)c2ccccc2C1=O`, the half-maximal activity concentration (AC50) was 3.65 µM.

For `CN1CCN(C2=C(NC(=O)c3ccc(Br)cc3)C(=O)c3ccccc3C2=O)CC1`, the AC50 is 0.685 µM.

For `O=C(NC1=C(c2ccc(OC(F)(F)F)cc2)C(=O)c2ccccc2C1=O)c1ccccc1F`, the half-maximal activity concentration (AC50) is 12 µM.

As to `COc1ccc(S(=O)(=O)N(C(C)=O)c2ccc(OC(C)=O)c3ccccc23)cc1[N+](=O)[O-]`, the concentration at half-maximal activity (AC50) is 6.36 µM.

In the case of `O=C(NC1=C(N2CCSCC2)C(=O)c2ccccc2C1=O)c1ccc(Br)cc1`, the AC50 is 6.2 µM.

As for `COc1ccc(C(=O)NC2=C(c3ccc(OC)cc3)C(=O)c3ccccc3C2=O)cc1`, the AC50 was 5.86 µM.

Turning to `O=C1C(NS(=O)(=O)c2cccs2)=C(N2CCCCC2)C(=O)c2ccccc21`, the concentration at half-maximal activity (AC50) is 21.3 µM.

Take `CCN(CC)CCCNC1=C(N(C)C(C)=O)C(=O)c2ccccc2C1=O`: the AC50 was 0.823 µM.

Regarding `C=CCNC1=C(NCCN(CC)CC)C(=O)c2ccccc2C1=O`, the concentration at half-maximal activity (AC50) was 1.88 µM.

As to `O=C1C(NS(=O)(=O)c2ccc(Br)cc2)=C(N2CCCCC2)C(=O)c2ccccc21`, the half-maximal activity concentration (AC50) was 10.5 µM.

In the case of `O=C1C(NS(=O)(=O)c2ccc(Br)cc2)=C(c2ccccc2)C(=O)c2ccccc21`, the concentration at half-maximal activity (AC50) is 18.5 µM.

`O=C(NC1=C(Cl)C(=O)c2ccccc2C1=O)c1ccccc1`: the concentration at half-maximal activity (AC50) was 0.806 µM.

For `O=C(NC1=C(N2CCOCC2)C(=O)c2ccccc2C1=O)c1ccc(Br)cc1`, the AC50 was 4.96 µM.

In the case of `CC(=O)NC1=C(c2ccc3c(c2)oc2ccccc23)C(=O)c2ccccc2C1=O`, the AC50 is 1.04 µM.

Take `COc1ccc(C2=C(NC(C)=O)C(=O)c3ccccc3C2=O)cc1`: the half-maximal activity concentration (AC50) was 4.13 µM.

Turning to `COc1ccc(C(=O)NC2=C(c3ccc(OC(F)(F)F)cc3)C(=O)c3ccccc3C2=O)cc1`, the AC50 is 34.1 µM.

As for `O=C1C(NS(=O)(=O)c2ccc(Br)cc2)=C(c2ccc(OC(F)(F)F)cc2)C(=O)c2ccccc21`, the concentration at half-maximal activity (AC50) was 10.4 µM.

Turning to `NC1=CC(=O)c2ccccc2C1=O`, the AC50 was 1.1 µM.

Consider `CC(=O)NC1=C(c2cccc(Cl)c2)C(=O)c2ccccc2C1=O`, for which the AC50 is 2.31 µM.

`COC1=C(NS(=O)(=O)c2ccccc2)C(=O)c2ccccc2C1=O`: the AC50 is 4.56 µM.

Regarding `O=C(NC1=C(c2ccc(OC(F)(F)F)cc2)C(=O)c2ccccc2C1=O)c1ccco1`, the AC50 is 14.8 µM.

Regarding `C[C@@H](NC1=C(Nc2ccccc2)C(=O)c2ccccc2C1=O)c1ccccc1`, the concentration at half-maximal activity (AC50) was 6.71 µM.

Regarding `COc1cccc(-c2cc(C(=O)NC3=C(Cl)C(=O)c4ccccc4C3=O)ccc2OC)c1`, the half-maximal activity concentration (AC50) is 2.5 µM.
